Data set [1] can be described thus: Stability of the compound in PBS buffer at pH 7.4. Type of data set: physicochemical.
A short description of data set [2]: Half life in human plasma by LC-MS/MS analysis. Type of data set: ADME, cell-free.
The target in data set [3] is Rho-associated protein kinase 2 (Homo sapiens, UniProt O75116). In words: Inhibition of ROCK2 (unknown origin) using long S6 kinase peptide as substrate by radiometric assay.
A short description of data set [4]: Half life in aqueous humor of New Zealand white rabbit assessed as specific hydrolytic activity at 20 uM by LC-MS/MS analysis. Type of data set: ADME, tissue-based, Oryctolagus cuniculus, Aqueous humor of eyeball. In outline: (§1)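 Test compound was incubated with ocular tissues from ocular normotensive New Zealand White rabbits, and its degradation rate was followed. Specific hydrolytic activity (pmol min-1 mg-1) was calculated by normalizing the degradation rate to tissue weight. Aqueous humor half-life refers to undiluted aqueous humor.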

The subject of data set [5] is Oryctolagus cuniculus. In words: Reduction of IOP in New Zealand white rabbit eye administered topically after 3 hrs relative to baseline. It is filed as functional. More on the design: scale not given: the % may be the effect or the level left.
Data set [6] in a line: Drug degradation in sclera of New Zealand white rabbit assessed as specific hydrolytic activity at 20 uM after 4 hrs by LC-MS/MS analysis. Type of data set: ADME, tissue-based, Oryctolagus cuniculus. In outline:
as §1

Data set [7] in a line: Drug degradation in conjunctiva of New Zealand white rabbit assessed as specific hydrolytic activity at 20 uM after 4 hrs by LC-MS/MS analysis. Type of data set: ADME, tissue-based, Oryctolagus cuniculus. The essentials:
as §1

Data set [8] is described as follows: Drug degradation in vitreous humor of New Zealand white rabbit assessed as specific hydrolytic activity at 20 uM after 4 hrs by LC-MS/MS analysis. Type of data set: ADME, tissue-based, Oryctolagus cuniculus. In outline: as §1
Data set [9] is described as follows: Drug degradation in cornea of New Zealand white rabbit assessed as specific hydrolytic activity at 20 uM after 4 hrs by LC-MS/MS analysis. It is filed as ADME, tissue-based, Oryctolagus cuniculus. The essentials:
as §1

Data set [10] can be described thus: Drug degradation in aqueous humor of New Zealand white rabbit assessed as specific hydrolytic activity at 20 uM after 4 hrs by LC-MS/MS analysis. Type of data set: ADME, tissue-based, Oryctolagus cuniculus, Aqueous humor of eyeball. The essentials:
as §1

The species entered for data set [11] is Oryctolagus cuniculus. In words: Toxicity in New Zealand white rabbit assessed as hyperemia. Type of data set: organism-based. The note with it: in vivo.
Data set [12] is described as follows: Inhibition of ROCK in rat A7r5 cells assessed as inhibition of MLC phosphorylation by direct ELISA. Type of data set: cell-based. Background: An ELISA detects its analyte on a solid surface through an enzyme-linked reagent.
Data set [13] deals with Oryctolagus cuniculus. In words: Reduction of IOP in New Zealand white rabbit eye administered topically after 6 hrs relative to vehicle-treated control. It is filed as functional.
A short description of data set [14]: Drug degradation in human plasma after 60 mins by LC-MS/MS analysis. It is filed as ADME, cell-free. As to conditions: read-out: Drug degradation.
The nature of data set [15]: Apparent permeability of the compound at 10 uM after 5 hrs by PAMPA. It is filed as ADME.

Activity calls are given as the source filed them. The calls are words filed in the database; no cut-off is given here.

Sequence of Rho-associated protein kinase 2 (O75116 whole entry): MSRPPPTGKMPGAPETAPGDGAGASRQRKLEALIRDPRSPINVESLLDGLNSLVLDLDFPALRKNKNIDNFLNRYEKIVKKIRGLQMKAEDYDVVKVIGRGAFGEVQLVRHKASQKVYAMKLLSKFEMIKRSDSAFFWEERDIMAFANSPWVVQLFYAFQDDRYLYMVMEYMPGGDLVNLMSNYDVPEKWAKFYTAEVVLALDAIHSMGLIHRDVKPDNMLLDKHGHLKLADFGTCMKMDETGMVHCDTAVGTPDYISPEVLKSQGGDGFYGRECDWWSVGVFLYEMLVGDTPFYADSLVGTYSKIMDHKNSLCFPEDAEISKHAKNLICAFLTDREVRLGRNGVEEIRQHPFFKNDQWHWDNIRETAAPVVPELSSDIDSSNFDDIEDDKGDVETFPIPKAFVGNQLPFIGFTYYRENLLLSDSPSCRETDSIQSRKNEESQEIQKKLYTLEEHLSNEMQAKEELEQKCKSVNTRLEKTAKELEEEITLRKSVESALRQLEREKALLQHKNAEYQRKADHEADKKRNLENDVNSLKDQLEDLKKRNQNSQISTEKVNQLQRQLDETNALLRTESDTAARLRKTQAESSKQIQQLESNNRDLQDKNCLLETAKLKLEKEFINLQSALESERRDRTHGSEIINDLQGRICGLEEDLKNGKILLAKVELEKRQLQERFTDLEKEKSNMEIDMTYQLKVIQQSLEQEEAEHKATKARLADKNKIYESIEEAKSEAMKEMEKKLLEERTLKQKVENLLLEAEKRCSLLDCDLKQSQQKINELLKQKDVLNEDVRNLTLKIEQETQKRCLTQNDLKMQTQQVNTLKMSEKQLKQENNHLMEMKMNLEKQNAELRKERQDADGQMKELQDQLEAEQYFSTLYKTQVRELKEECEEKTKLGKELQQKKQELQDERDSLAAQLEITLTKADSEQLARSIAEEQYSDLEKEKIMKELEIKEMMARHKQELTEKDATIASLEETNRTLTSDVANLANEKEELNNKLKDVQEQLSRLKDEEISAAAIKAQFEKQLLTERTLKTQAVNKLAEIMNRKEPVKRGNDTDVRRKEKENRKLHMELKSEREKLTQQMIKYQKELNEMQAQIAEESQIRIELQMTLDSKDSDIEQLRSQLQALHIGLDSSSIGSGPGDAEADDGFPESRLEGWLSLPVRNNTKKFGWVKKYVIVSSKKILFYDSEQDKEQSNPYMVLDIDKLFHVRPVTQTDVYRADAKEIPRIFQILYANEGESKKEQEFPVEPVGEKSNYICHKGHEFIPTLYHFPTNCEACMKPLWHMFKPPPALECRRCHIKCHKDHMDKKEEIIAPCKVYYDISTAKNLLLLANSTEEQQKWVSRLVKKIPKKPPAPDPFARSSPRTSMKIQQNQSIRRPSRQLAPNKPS

Consider `NCc1ccc(C(=O)Nc2ccncc2)cc1-c1cccc(C(=O)OCc2ccccc2)c1`, for which, in [1], the Stability entry is on record as “Stable”. The half-life in data set [2] came out at 64 min. For the same compound, in [3], inhibition was half-maximal at 45 nM (IC50).

For the compound `NCc1ccc(C(=O)Nc2ccncc2F)cc1-c1cccc(C(=O)OCC2CCC2)c1`, in data set [1], the Stability result is “Stable”. The compound also yielded a half-life in [2] of 13 min. Further, in data set [3], the 50% inhibitory concentration (IC50) came out at 4.3 nM.

Turning to `NCc1ccc(C(=O)Nc2ccncc2F)cc1-c1cccc(C(=O)OCC2CC2)c1`, in data set [1], the Stability result is on record as “Stable”. Further, the half-life in [2] was found to be 18 min. In addition, inhibition in [3] was half-maximal at 2.7 nM (IC50).

In the case of `NCc1ccc(C(=O)Nc2ccncc2F)cc1-c1cccc(C(=O)OCC2CCCO2)c1` (stereo not given), the half-life at 20 µM in data set [4] is 116 min. The results for the Activity in data set [5], in [11] and in data set [13] (record 2) were 28.7%, “Non-toxic” and 0.5%, respectively. The Drug degradation came out at 1 pmol/min/mg in data set [6]; 1.52 pmol/min/mg in data set [7]; 0.22 pmol/min/mg in data set [8]; 2.71 pmol/min/mg in data set [9]; 0.12 pmol/min/mg in data set [10]. In addition, the Stability entry in data set [1] was “Stable”. The half-life in data set [2] is less than 5 min. In addition, the EC50 in data set [12] turned out to be 16 nM. This compound also had an IC50 in data set [3] of 2.5 nM. Besides, the result in data set [13] was Active.

For the compound `NCc1ccc(C(=O)Nc2ccncc2)cc1-c1cccc(C(=O)OCC2CCCC2)c1`, the Stability entry in data set [1] is reported as “Stable”. The compound also yielded a half-life in [2] of 31 min. Besides, the concentration giving a half-maximal response (EC50) in [12] is 70 nM. In [3], this compound displayed an IC50 of 5 nM.

For the compound `NCc1ccc(C(=O)Nc2ccncc2F)cc1-c1cccc(C(=O)O)c1`, in data set [14], the metabolised at 1 h was less than 5%. In data set [2], this compound had a half-life of more than 120 min. The Papp at 5 h, 10 µM in [15] was less than 0.01 ×10⁻⁶ cm/s. Besides, the half-maximal effective concentration (EC50) in data set [12] was more than 1000 nM. For the same compound, the IC50 in data set [3] was 55 nM.

`COCCOC(=O)c1cccc(-c2cc(C(=O)Nc3ccncc3)ccc2CN)c1`: the Stability entry in data set [1] is reported as “Stable”. Besides, in [2], the half-life turned out to be 12 min. Moreover, the concentration giving a half-maximal response (EC50) in data set [12] was 170 nM. Inhibition in data set [3] was half-maximal at 3.6 nM (IC50).

On to `NCc1ccc(C(=O)Nc2ccncc2)cc1-c1cccc(C(=O)OC2CCCCC2)c1`, for which the Stability result in [1] is “Unstable”. In [2], this compound registered a half-life of more than 120 min. The compound further displayed a 50% inhibitory concentration (IC50) in [3] of 20 nM.

Turning to `NCc1ccc(C(=O)Nc2ccncc2F)cc1-c1cccc(C(=O)Oc2ccccc2)c1`, the Stability entry in data set [1] is listed as “Stable”. Also, the half-life in data set [2] worked out at 7 min. The IC50 in data set [3] was 6.2 nM.

As for `CCCCCCOC(=O)c1cccc(-c2cc(C(=O)Nc3ccncc3)ccc2CN)c1`, the Stability result in data set [1] is listed as “Stable”. Further, the half-life in data set [2] came to 50 min. Also, the midpoint of inhibition in [3], the IC50, lay at 22 nM.

Take `CC(N)c1ccc(C(=O)Nc2ccncc2)cc1-c1ccc(F)cc1` (stereo not given): the metabolised at 1 h in data set [14] was less than 5%. Moreover, in data set [2], the half-life was more than 120 min. Moreover, the concentration for a half-maximal effect (EC50) in data set [12] is 6.1 nM. Moreover, the IC50 in data set [3] turned out to be 1.2 nM.

For `COCCCOC(=O)c1cccc(-c2cc(C(=O)Nc3ccncc3)ccc2CN)c1`, in data set [1], the Stability entry is recorded as “Stable”. In data set [2], the half-life stood at 26 min. Further, the EC50 in [12] is 28 nM. In [3], this compound had an IC50 of 1.5 nM.

With `NCc1ccc(C(=O)Nc2ccncc2F)cc1-c1cccc(C(=O)OC2CCCOC2)c1` (stereo not given), in data set [1], the Stability result was “Stable”. In addition, the half-life in data set [2] was 18 min. The same compound showed an IC50 in [3] of 8.7 nM.

In the case of `NCc1ccc(C(=O)Nc2ccncc2F)cc1-c1cccc(C(=O)OCC2CCCCO2)c1` (stereo not given), the Stability entry in data set [1] is on record as “Stable”. The half-life in data set [2] was found to be 7 min. Moreover, in [3], the IC50 was found to be 12 nM.

Consider `CCOC(=O)c1cccc(-c2cc(C(=O)Nc3ccncc3)ccc2CN)c1`, for which the Stability result in data set [1] is on record as “Stable”. Also, the half-life in [2] was 41 min. Also, the IC50 in data set [3] is less than 1 nM.

Turning to `CCCOC(=O)c1cccc(-c2cc(C(=O)Nc3ccncc3F)ccc2CN)c1`, in data set [1], the Stability entry is given as “Stable”. Further, the half-life in data set [2] was determined as 19 min. For the same compound, it took 5.1 nM to reach half-maximal inhibition in [3] (IC50).

In the case of `CCCOC(=O)c1cccc(-c2cc(C(=O)Nc3ccncc3)ccc2CN)c1`, in data set [1], the Stability entry was “Stable”. Moreover, the half-life in data set [2] worked out at 18 min. For the same compound, the EC50 in [12] came out at 9.1 nM. This compound also gave a half-inhibitory concentration (IC50) in data set [3] of 1.4 nM.

As to `CC(C)OCCOC(=O)c1cccc(-c2cc(C(=O)Nc3ccncc3F)ccc2CN)c1`, the Stability result in data set [1] is recorded as “Stable”. In data set [2], this compound came in with a half-life of 6 min. In [3], the IC50 was 37 nM.

`NCc1ccc(C(=O)Nc2ccncc2F)cc1-c1cccc(C(=O)OCCO)c1`: the Stability result in data set [1] is recorded as “Stable”. This compound gave a half-life in data set [2] of 81 min. For the same compound, the concentration for half-maximal inhibition (IC50) in data set [3] is 1.4 nM.

Regarding `COC(=O)c1cccc(-c2cc(C(=O)Nc3ccncc3F)ccc2CN)c1`, in data set [1], the Stability result was “Stable”. The compound further gave a half-life in data set [2] of 65 min. For the same compound, the EC50 in [12] is 130 nM. Besides, the IC50 in data set [3] was 7.8 nM.

In turn, `COC(=O)c1ccc(-c2cc(C(=O)Nc3ccncc3)ccc2CN)cc1` yielded a half-maximal inhibitory concentration (IC50) in data set [3] of 102 nM.

Regarding `COC(=O)c1cccc(-c2cc(C(=O)Nc3ccncc3)ccc2CN)c1`, in data set [1], the Stability entry was “Stable”. In [2], this compound registered a half-life of 91 min. Also, the EC50 in [12] came to 8 nM. In addition, the 50% inhibitory concentration (IC50) in data set [3] was found to be 2.9 nM.

In the case of `NCc1ccc(C(=O)Nc2ccncc2F)cc1-c1cccc(C(=O)OCC2CCCC2)c1`, the Stability result in data set [1] was “Stable”. The same compound yielded a half-life in data set [2] of 17 min. Besides, the EC50 in data set [12] worked out at 52 nM. Further, half-maximal inhibition in [3] (IC50) required 13 nM.

Regarding `NCc1ccc(C(=O)Nc2ccncc2)cc1-c1cccc(C(=O)OCC2CCCCC2)c1`, the Stability entry in [1] is “Stable”. In data set [2], the half-life came to 99 min. Moreover, the concentration for half-maximal inhibition (IC50) in data set [3] amounted to 48 nM.

On to `C[C@@H](N)[C@H]1CC[C@H](C(=O)Nc2ccncc2)CC1` [Y-27632], for which, in [14], the metabolised at 1 h was less than 5%. The half-life in data set [2] was more than 120 min. Moreover, the EC50 in data set [12] was found to be 200 nM.

For the compound `CCCCCOC(=O)c1cccc(-c2cc(C(=O)Nc3ccncc3)ccc2CN)c1`, in [1], the Stability result was “Stable”. In data set [2], the half-life worked out at 58 min. In addition, the 50% inhibitory concentration (IC50) in data set [3] is 4.9 nM.

For the compound `CCCCOC(=O)c1cccc(-c2cc(C(=O)Nc3ccncc3)ccc2CN)c1`, in data set [1], the Stability entry was “Stable”. This compound also had a half-life in [2] of 22 min. In addition, half-maximal inhibition in [3] (IC50) required 5.5 nM.

As to `NCc1ccc(C(=O)Nc2ccncc2)cc1-c1cccc(C(=O)O)c1`, the metabolised at 1 h in data set [14] was less than 5%. The half-life in data set [2] is more than 120 min. Further, in data set [15], the apparent permeability (Papp) at 5 h, 10 µM is less than 0.01 ×10⁻⁶ cm/s. For the same compound, in data set [12], the half-maximal effective concentration (EC50) was more than 1000 nM. In [3], this compound displayed an IC50 of 167 nM.

As a reminder, the half-life is how long it takes for the measured level to halve. Usually IC50 stands for the point on the concentration scale where inhibition reaches its midpoint. By EC50 is commonly meant the concentration at which the effect is half-maximal. As a reminder, the Papp is the rate of passage across a membrane or cell layer, normalised by area and donor concentration.

These data come from ChEMBL document CHEMBL2440036, “3-[2-(Aminomethyl)-5-[(pyridin-4-yl)carbamoyl]phenyl] benzoates as soft ROCK inhibitors” (Bioorg Med Chem Lett, 2013).
